Bioassay records (PubChem)
MC4R antag cAMP = antagonists of human melanocortin 4 receptor (MC4R) | P32245 | MC4R-expressing cells, MTII-stimulated cAMP, LANCE TR-FRET | inhibition, % at 6.5 µM | actives 0.48% (n = 360,000);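 active = inhibition above its plate's cutoff, the mean of tested wells on that plate plus 3 SD, cut at about 29% in these data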;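 note: 0% = Melanotan II alone and 100% = Melanotan II plus saturating MCL0020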
Target sequence (P32245 whole entry, looked up): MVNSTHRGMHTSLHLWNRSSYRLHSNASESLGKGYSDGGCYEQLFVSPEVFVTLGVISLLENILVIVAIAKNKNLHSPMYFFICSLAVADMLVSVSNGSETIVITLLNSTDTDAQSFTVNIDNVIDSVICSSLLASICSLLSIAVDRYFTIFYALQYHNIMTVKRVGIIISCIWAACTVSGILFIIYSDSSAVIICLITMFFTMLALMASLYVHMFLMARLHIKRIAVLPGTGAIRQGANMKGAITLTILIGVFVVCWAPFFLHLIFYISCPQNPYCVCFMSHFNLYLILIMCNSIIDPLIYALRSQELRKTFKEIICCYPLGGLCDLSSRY
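material = U2OS cells stably expressing human melanocortin 4 receptor (MC4R) | also added = Melanotan II challenge | dosing = single nominal compound dose of 6.5 µM | detection = TR-FRET with Eu-cAMP and labeled anti-cAMP, 671 nm | replication = singlicate | timing = compound 30 min, challenge 1 h, detection 1 h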
SMARCA2 act = SMARCA2 function activation, primary screen; MG213 cells, MMTV-luciferase reporter, dexamethasone, overnight; activation, % at 9.1 µM; actives 1% (n = 370,000); AID 652017; in the data active = activation above about 7.8%;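 note: 0% = vehicle wells and 100% = reference activator wells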
MC4R ag barr = agonists of human melanocortin 4 receptor (MC4R) beta-arrestin | P32245 | U2OS MC4R beta-arrestin complementation, luminescence; percent of melanotan II response, DMSO zero | activation, % at 8.9 µM | actives 0.98% (n = 360,000) | AID 540308;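 active = activation above a per-plate cutoff, the mean activation of sample wells on that plate plus 3 SD, cut at about 8% in these data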
CFTR F508del cor = CFTR F508del correction in bronchial cells. CFBE cells, YFP halide quenching; stimulated with forskolin plus potentiator P3; % fluorescence drop versus neutral controls. AID 720511. activity (quench increase), % at 7.58 µM. actives 0.36% (n = 350,000);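 active = mean added fluorescence quench of at least 8% versus neutral control, with both replicates also reaching 8%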;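 note: cells transiently co-express mutant CFTR-F508del with the halide-sensitive YFP; corrector assay measuring rescue of mutant channel to the surface after 24 h compound exposure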
U2OS cAMP counter = nonselective cAMP signaling inhibitor, MC4R antagonist counter-screen; parental U2OS, forskolin cAMP, LANCE TR-FRET; actives 26% (n = 1,600); inhibition, % at 6.5 µM; AID 602193; shares compounds with MC4R antag cAMP;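 active = mean inhibition over triplicates above the low-control well mean plus 3 SD, set per campaign, cut at about 13% in these data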;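 note: signal is single emission at 671 nm which falls as cellular cAMP rises; 0% = forskolin-stimulated wells and 100% = buffer without forskolin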
MC4R cAMP antag = human MC4R cAMP antagonism confirmation; shares compounds with MC4R antag cAMP; MC4R-expressing cells, MTII-stimulated cAMP, TR-FRET; inhibition, % at 6.5 µM; actives 27% (n = 1,600); AID 602195; in the data active = inhibition above about 29%;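 note: 0% = agonist stimulated wells alone and 100% = agonist stimulated wells plus saturating reference antagonist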
Active calls of the source: *; . = not tested or not shown; + = active, no number; ! = not confirmed by another sample. Shown are actives, neighbours in structure and some others; about 2.1% of the full set was active somewhere.

SMILES | MC4R antag cAMP | SMARCA2 act | MC4R ag barr | CFTR F508del cor | U2OS cAMP counter | MC4R cAMP antag
Cc1cc(Oc2ccc(C)c(Cl)c2)nc(SCC(=O)c2ccccc2)n1 | 45.0* | -1.4 | 2.4 | . | 22.8* | 47.0*
CCOCc1c(C(=O)NC2=Nc3ccccc3NC(CC)=C2C(=O)OCC)oc2ccccc12 | 37.8* | -1.1 | 6.0 | 1.1 | 25.3* | 17.2
COc1ccc(C#Cc2ccc3c(c2)[C@H]2[C@H](CCN2C(=O)c2ccccn2)[C@@H](CO)N3)cc1 | . | . | . | 2.8 | . | .
CC(C)(C)OC(=O)N1CCC(NC(=O)c2[nH]cnc2C(=O)Nc2ccccc2)CC1 | 3.0 | 0.1 | 8.5* | -1.4 | . | .
Cc1[nH]c2ccc(C(=O)N3CCN(c4ccccc4Cl)CC3)cc2c1C | -3.3 | -3.3 | 1.2 | 0.6 | . | .
Cc1ccc(S(=O)(=O)Nc2nc(C)cc(NN)n2)cc1 | 28.8* | -1.9 | -1.2 | -0.4 | 3.8 | 9.4
O=C(O)c1ccccc1-c1c2cc(I)c(=O)c(I)c-2oc2c(I)c(O)c(I)cc12 | + | -2.0 | -3.3 | 8.7*! | 105.1* | 164.2*
COc1ccc(NS(=O)(=O)c2ccc(-n3cnnn3)cc2)cc1OC | 29.4* | -2.6 | 1.5 | -0.8 | 2.8 | -16.8
Cc1ccc(S(=O)(=O)NC2CCCc3ccccc32)cc1C (configuration not stated) | 30.8* | -4.5 | 3.5 | . | -0.7 | 11.2
CC(C)C#Cc1ccc2c(c1)O[C@H](CN(C)C(=O)Cc1ccccn1)[C@@H](C)CN([C@@H](C)CO)S2(=O)=O | . | . | . | 3.9 | . | .
C[C@H](CO)N1C[C@H](C)[C@@H](CN(C)C(=O)Nc2ccc(F)cc2)Oc2ccc(NC(=O)C3CC3)cc2CC1=O | . | . | . | 1.2 | . | .
COc1ccc(C(=O)CCN2CCCCCC2)cc1 | 40.1* | -1.4 | -1.9 | -0.8 | 15.3* | 23.6
COc1ccc(NC(=O)c2cc(-c3ccc(F)cc3OC(C)C)n[nH]2)c(OC)c1 | 3.6 | -2.5 | -1.2 | 1.0 | . | .
COC(=O)c1cc(S(=O)(=O)n2nc(C)c(Br)c2C)c(Cl)cc1Cl | 30.2* | 1.3 | -2.3 | . | 6.0 | 20.3
COC(=O)Cc1csc(Nc2ccc(Cl)cc2)n1 | -5.2 | 0.9 | -1.0 | . | . | .
CC(=O)c1ccc(NC(=O)C2(S(=O)(=O)c3ccccc3)CC2)cc1 | 29.7* | 0.4 | 0.4 | 0.2 | 0.1 | -3.4
COCC(=O)Nc1ccc2c(c1)[C@@H]1C[C@H](CC(=O)NCc3ccncc3)O[C@@H](CO)[C@@H]1O2 | . | . | . | 4.1 | . | .
COCCNC(=O)c1c(N)n(/N=C/c2ccc(F)cc2)c2nc3ccccc3nc12 | 14.2 | 0.5 | -0.2 | -3.4 | . | .
O=C1c2ccccc2[C@@]2(Cc3ccccc3N(Cc3ccccc3)C2=O)[C@H](c2ccc(CO)cc2)N1C1CCCCC1 | . | . | . | -3.0 | . | .
Cc1cccc(OC(=O)c2sc(Cl)nc2C)c1 | 31.6* | 2.5 | -2.2 | . | 13.9* | 32.0*
Cc1nc(N2CCC(C)CC2)c2c(C)c(C(=O)Nc3ccccc3C(F)(F)F)sc2n1 | 29.7* | 0.1 | 2.4 | . | 2.1 | 18.2
O=C(CNC(=O)c1ccccc1)OCN1C(=O)c2ccccc2C1=O | 31.4* | -2.4 | 1.4 | 0.7 | 13.9* | 22.1
Cc1noc(C)c1S(=O)(=O)N(C)C[C@@H]1OCCCC[C@@H](C)Oc2ccc(NS(=O)(=O)c3cccs3)cc2C(=O)N([C@@H](C)CO)C[C@@H]1C | . | . | . | -2.6 | . | .
COc1ccc(C2=NOC3(CC(=O)N(c4ccc(F)cc4)C3=O)C2)cc1 (configuration not stated) | 29.3* | -5.6 | 1.7 | -0.3 | 1.8 | -5.9
Cc1ccccc1CNC(=O)c1ccc(Cl)c([N+](=O)[O-])c1 | 30.7* | -2.2 | -1.5 | . | 20.0* | 41.5*
SMILES | MC4R antag cAMP | SMARCA2 act | MC4R ag barr | CFTR F508del cor | U2OS cAMP counter | MC4R cAMP antag
COc1ccccc1NC(=O)CSc1nnnn1C1CCCCC1 | 29.8* | -1.3 | 3.1 | 0.1 | 0.9 | 2.9
Cc1ccccc1-c1ccc([C@@H]2[C@@H](CO)N3C(=O)CN(C(=O)Cc4ccccn4)C[C@H]23)cc1 | . | . | . | -0.2 | . | .
Cc1ccc(C(=O)CSc2cc(C)nc(SCC(=O)c3ccccc3)n2)cc1 | 8.0 | 0.4 | 0.2 | . | . | .
O=C(Nc1ccccc1)N[C@H]1CC[C@@H](CCn2cc(-c3ccccc3F)nn2)O[C@@H]1CO | . | . | . | 0.8 | . | .
COc1ccc(C(C(=O)NC2CCCCC2)N(C(=O)CCCC(=O)Nc2ccccn2)c2ccc3c(c2)OCCO3)cc1 (configuration not stated) | 33.4* | 4.8 | 0.8 | . | -0.7 | -13.8
COC(=O)c1c(NC(=O)COC(=O)c2ccc(Cl)cc2[N+](=O)[O-])sc2c1CCCCC2 | 30.9* | 3.0 | -1.1 | . | 6.5 | 21.8
COc1ccc(NC(=O)/C(Cl)=C(/Cl)S(=O)(=O)Cc2ccccc2)cn1 | 55.8* | -8.8 | -3.2 | . | 33.8* | 48.9*
CC(C)=CCC/C(C)=C/C=N/NC(=O)c1cccc([N+](=O)[O-])c1 | 6.5 | -0.3 | -0.3 | . | . | .
COc1ccc(NC(=O)N(C)C[C@@H]2Oc3ccc(NS(=O)(=O)c4ccc(F)cc4)cc3C(=O)N([C@@H](C)CO)C[C@@H]2C)cc1 | . | . | . | -0.6 | . | .
CCOC(=O)C1=C(CC)Nc2ccccc2N=C1NC(=O)c1oc2ccccc2c1C | -0.2 | -0.7 | -0.4 | 4.6 | . | .
O=C(CN1C(=O)NC2(CCCCC2)C1=O)NCc1cccs1 | -2.0 | -2.3 | 2.0 | -2.4 | . | .
CCC(=O)c1ccc(OCC(=O)OCC(=O)Nc2cccc(S(=O)(=O)N3CCCC3)c2)cc1 | 6.7 | -3.6 | -1.8 | 2.1 | . | .
Cc1csc(NC(=O)c2ccc(Cl)nc2)n1 | 29.0* | 5.5 | -0.1 | 0.0 | 2.9 | -7.3
O=C(COc1ccccc1[N+](=O)[O-])OCC(=O)c1ccc(Br)s1 | 45.1* | -4.7 | -1.3 | 0.0 | 13.8* | 37.6*
O=C(CNC(=O)c1ccc(Br)cc1)NCC(=O)OCC(=O)c1ccccc1 | 41.5* | 1.4 | -1.4 | . | 13.7* | 10.4
COC(=O)C[C@H]1C[C@H]2c3cc(NC(=O)CC4CC4)ccc3O[C@H]2[C@@H](CO)O1 | . | . | . | 1.0 | . | .
C/C(=N\NC1=NCCN1)c1ccc(N)c([N+](=O)[O-])c1 | -10.5 | -0.2 | -3.7 | 0.1 | . | .
O=C(NCc1nnnn1-c1ccc(Cl)cc1)C(=O)c1c[nH]c2ccccc12 | 0.5 | -3.1 | -0.1 | 11.0* | . | .
CCCNC(=O)N1[C@H](CO)[C@@H](c2ccc(C3=CCCC3)cc2)[C@H]1CNC(C)=O | . | . | . | 2.9 | . | .
O=C(Nc1cccc(-c2csc(Nc3cccc(C(F)(F)F)c3)n2)c1)c1ccccc1 | 42.0* | 0.0 | 1.6 | 2.2 | 2.4 | 16.4
